What all share (type): functional
Assay [1] concerns Staphylococcus aureus. In words: Minimum inhibitory concentration against methicillin resistant Staphylococcus aureus OC 2878. The essentials:
(§1)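 Broth microdilution per NCCLS methods; MIC read as the lowest compound concentration inhibiting visible growth. Linezolid run as standard. Strains from a four-strain Gram-positive screening panel: S. aureus OC 2878 is methicillin-resistant, E. faecium OC 3312 is vancomycin-resistant.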

A further assay deals with Enterococcus faecium. In words: Minimum inhibitory concentration against vancomycin resistant Enterococcus faecium OC 3312. The essentials: as §1
Assay [2] has as its system Staphylococcus aureus. In words: Minimum inhibitory concentration against Staphylococcus aureus broth. The essentials:
(§2)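 Broth microdilution MIC run by National Committee for Clinical Laboratory Standards methods, with linezolid as standard. MIC is the lowest compound concentration inhibiting visible growth.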

For the next assay, the system named is Enterococcus faecalis. In words: Minimum inhibitory concentration against Enterococcus faecalis ATTCC 29212. The essentials:
as §2

The test system of assay [3] is Staphylococcus aureus. In words: Minimum inhibitory concentration against Staphylococcus aureus OC 4172 in precense of 50% mouse serum. The essentials:
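Broth microdilution MIC against S. aureus OC 4172 (Smith, methicillin-susceptible) with 50% mouse serum in the medium, to gauge protein binding or serum inactivation. Run by NCCLS methods with linezolid as standard. MIC is the lowest concentration inhibiting visible growth.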

The subject of assay [4] is Mus musculus. In words: Effective dose of compound after oral administration in murine model infected with Staphylococcus aureus OC4172 (Smith) was determined. The essentials:
(§3)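 Murine model of lethal systemic infection, with compound given orally. ED50 is the dose protecting 50% of mice from death, expressed in mg/kg/day.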

The test system of assay [5] is Mus musculus. In words: Effective dose of compound after oral administration in mice with Staphylococcus aureus OC4172 (Smith) was determined. Put shortly: as §3

The structures appear in SMILES notation. ≈ marks a conversion by molar mass, not a printed value.

As usually defined, the MIC is the smallest concentration in the dilution series that meets the test's criterion for growth inhibition. A lower MIC goes with a more susceptible organism. As for `CC(=O)NC[C@H]1CN(c2ccc(N3Cc4ccccc4C3=O)c(F)c2)C(=O)O1`, the MIC in the assay with Staphylococcus aureus [1] was 4 µg/mL (≈ 10.4 µM); with Enterococcus faecium, 8 µg/mL (≈ 20.9 µM); in the assay on Staphylococcus aureus [2], 4 µg/mL (≈ 10.4 µM); in the assay on Enterococcus faecalis, 8 µg/mL (≈ 20.9 µM); with Staphylococcus aureus [3] it was 16 µg/mL (≈ 41.7 µM).

In the case of `CC(=O)NC[C@H]1CN(c2ccc(N3Cc4cccnc4C3=O)c(F)c2)C(=O)O1`, the minimal inhibitory concentration (MIC) in the assay on Staphylococcus aureus [1] is 8 µg/mL (≈ 20.8 µM); against Enterococcus faecium, 8 µg/mL (≈ 20.8 µM); against Staphylococcus aureus [2] it was 8 µg/mL (≈ 20.8 µM); with Enterococcus faecalis it was 32 µg/mL (≈ 83.3 µM); against Staphylococcus aureus [3], 8 µg/mL (≈ 20.8 µM).

On to `CC(=O)NC[C@H]1CN(c2ccc(N3Cc4ccncc4C3)c(F)c2)C(=O)O1`, for which the MIC in the assay on Staphylococcus aureus [1] stood at 0.5 µg/mL (≈ 1.35 µM); with Enterococcus faecium, 1 µg/mL (≈ 2.7 µM); with Staphylococcus aureus [2] it was 1 µg/mL (≈ 2.7 µM); against Enterococcus faecalis, 1 µg/mL (≈ 2.7 µM); against Staphylococcus aureus [3], 1 µg/mL (≈ 2.7 µM).

With `CC(=O)NC[C@H]1CN(c2ccc(N3Cc4cncnc4C3)c(F)c2)C(=O)O1`, the minimum inhibitory concentration (MIC) against Staphylococcus aureus [1] came out at 1 µg/mL (≈ 2.69 µM); against Enterococcus faecium it was 1 µg/mL (≈ 2.69 µM); against Staphylococcus aureus [2], 1 µg/mL (≈ 2.69 µM); against Enterococcus faecalis, 2 µg/mL (≈ 5.39 µM); against Staphylococcus aureus [3] it was 2 µg/mL (≈ 5.39 µM).

With `CC(=O)NC[C@H]1CN(c2ccc(N3C(=O)c4ccncc4C3=O)c(F)c2)C(=O)O1`, the minimal inhibitory concentration (MIC) in the assay with Enterococcus faecium, with Staphylococcus aureus [2], in the assay on Enterococcus faecalis and against Staphylococcus aureus [3] was greater than 128 µg/mL throughout.

Consider `CC(=O)NC[C@H]1CN(c2ccc(N3Cc4cccnc4C3)c(F)c2)C(=O)O1`, for which the MIC is 0.25 µg/mL (≈ 0.675 µM) in the assay on Staphylococcus aureus [1]; 0.5 µg/mL (≈ 1.35 µM) against Enterococcus faecium; 0.5 µg/mL (≈ 1.35 µM) with Staphylococcus aureus [2]; 0.5 µg/mL (≈ 1.35 µM) against Enterococcus faecalis; 1 µg/mL (≈ 2.7 µM) against Staphylococcus aureus [3].

On to `CC(=O)NC[C@H]1CN(c2ccc(N3C(=O)c4ccccc4C3=O)c(F)c2)C(=O)O1`, for which the MIC against Staphylococcus aureus [1] was 16 µg/mL (≈ 40.3 µM); in the assay with Enterococcus faecium, 32 µg/mL (≈ 80.5 µM); with Staphylococcus aureus [2], 32 µg/mL (≈ 80.5 µM); with Enterococcus faecalis it was 64 µg/mL (≈ 161 µM); with Staphylococcus aureus [3], 128 µg/mL (≈ 322 µM).

As usually defined, the ED50 is the midpoint of the dose-response relation. A lower ED50 goes with an effect at a small dose. Consider `CC(=O)NC[C@H]1CN(c2ccc(N3CCOCC3)c(F)c2)C(=O)O1` [LINEZOLID], for which the figures for the MIC against Staphylococcus aureus [1] and against Enterococcus faecium were 1 µg/mL (≈ 2.96 µM) and 2 µg/mL (≈ 5.93 µM), respectively. Besides, in the assay on Mus musculus [4], it took a dose of 8 mg/kg/day to reach the 50% effect level (ED50).

For the compound `CC(=O)NC[C@H]1CN(c2ccc(N3C(=O)c4cccnc4C3=O)c(F)c2)C(=O)O1`, the MIC in the assay with Enterococcus faecium, in the assay with Staphylococcus aureus [2], with Enterococcus faecalis and in the assay with Staphylococcus aureus [3] was greater than 128 µg/mL each time.

In the case of `CC(=O)NC[C@H]1CN(c2ccc(-n3cc4cncnc4c3)c(F)c2)C(=O)O1`, the MIC against Staphylococcus aureus [1] stood at 1 µg/mL (≈ 2.71 µM); against Enterococcus faecium it was 0.5 µg/mL (≈ 1.35 µM); against Staphylococcus aureus [2], 1 µg/mL (≈ 2.71 µM); in the assay with Enterococcus faecalis it was 1 µg/mL (≈ 2.71 µM); in the assay with Staphylococcus aureus [3], 2 µg/mL (≈ 5.41 µM).

As to `CCN(Cc1cccnc1)c1ccc(N2C[C@H](CNC(C)=O)OC2=O)cc1F`, the MIC in the assay with Staphylococcus aureus [1] stood at 8 µg/mL (≈ 20.7 µM); with Enterococcus faecium it was 16 µg/mL (≈ 41.4 µM); against Staphylococcus aureus [2] it was 16 µg/mL (≈ 41.4 µM); in the assay on Enterococcus faecalis, 16 µg/mL (≈ 41.4 µM); with Staphylococcus aureus [3], 32 µg/mL (≈ 82.8 µM).

For the compound `CC(=O)NC[C@H]1CN(c2ccc(-n3cc4ccncc4c3)c(F)c2)C(=O)O1`, the MIC in the assay on Staphylococcus aureus [1] is 0.5 µg/mL (≈ 1.36 µM); against Enterococcus faecium, 0.5 µg/mL (≈ 1.36 µM); against Staphylococcus aureus [2], 0.5 µg/mL (≈ 1.36 µM); against Enterococcus faecalis, 1 µg/mL (≈ 2.71 µM); in the assay with Staphylococcus aureus [3], 1 µg/mL (≈ 2.71 µM).

For the compound `CCN(Cc1ccccn1)c1ccc(N2C[C@H](CNC(C)=O)OC2=O)cc1F`, the MIC against Enterococcus faecium, in the assay on Staphylococcus aureus [2], in the assay with Enterococcus faecalis and with Staphylococcus aureus [3] was greater than 128 µg/mL in each case.

On to `CC(=O)NC[C@H]1CN(c2ccc(N3Cc4ccccc4C3)c(F)c2)C(=O)O1`, for which the MIC in the assay on Staphylococcus aureus [1] is 1 µg/mL (≈ 2.71 µM); in the assay with Enterococcus faecium, 4 µg/mL (≈ 10.8 µM); in the assay with Staphylococcus aureus [2], 4 µg/mL (≈ 10.8 µM); against Enterococcus faecalis, 4 µg/mL (≈ 10.8 µM); against Staphylococcus aureus [3], 16 µg/mL (≈ 43.3 µM). Besides, in the assay on Mus musculus [5], the ED50 was greater than 80 mg/kg/day.

As to `CC(=O)NC[C@H]1CN(c2ccc(-n3cc4cccnc4c3)c(F)c2)C(=O)O1`, the minimal inhibitory concentration (MIC) with Staphylococcus aureus [1] is 0.5 µg/mL (≈ 1.36 µM); against Enterococcus faecium, 1 µg/mL (≈ 2.71 µM); in the assay with Staphylococcus aureus [2] it was 1 µg/mL (≈ 2.71 µM); with Enterococcus faecalis it was 1 µg/mL (≈ 2.71 µM); with Staphylococcus aureus [3], 2 µg/mL (≈ 5.43 µM).

Regarding `CC(=O)NC[C@H]1CN(c2ccc(N3Cc4ncccc4C3=O)c(F)c2)C(=O)O1`, the MIC against Staphylococcus aureus [1] amounted to 4 µg/mL (≈ 10.4 µM); with Enterococcus faecium, 8 µg/mL (≈ 20.8 µM); with Staphylococcus aureus [2], 16 µg/mL (≈ 41.6 µM); against Enterococcus faecalis, 16 µg/mL (≈ 41.6 µM); against Staphylococcus aureus [3] it was 8 µg/mL (≈ 20.8 µM).

These data come from ChEMBL document CHEMBL1144984, “Synthesis and antibacterial activity of pyrroloaryl-substituted oxazolidinones” (2003).
